Measurements from ChEMBL document CHEMBL2311339, “Identification of GZD824 as an orally bioavailable inhibitor that targets phosphorylated and nonphosphorylated breakpoint cluster region-Abelson (Bcr-Abl) kinase and overcomes clinically acquired mutation-induced resistance against imatinib” (J Med Chem, 2013).
Calls of active or inactive are those of the source. No cut-off for these calls is given here.

Experiments:
[1] = Antitumor activity against mouse BA/F3 cells expressing BCR-ABL T315I mutant allografted in SCID mouse assessed as increase in median survival at 10 mg/kg/day, po qd for 10 days; assay type: functional, BaF3
Procedure, shortened: (§1)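 Ba/F3 Bcr-Abl T315I cells stably carrying firefly luciferase, in saline, were injected i.v. into SCID nude mice (2 × 10^6 cells/0.1 mL). Imaging began 5−7 days later: i.p. D-luciferin, halothane anaesthesia, images after 5 min. Mice were randomised by signal and dosed by oral gavage once daily for 10 days (5, 10, 20 mg/kg/day; imatinib 100 mg/kg; vehicle). Luminescence was quantified; survival by Kaplan−Meier with log-rank test.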

[2] = Antitumor activity against mouse BA/F3 cells expressing BCR-ABL T315I mutant allografted in SCID mouse assessed as increase in median survival at 5 mg/kg/day, po qd for 10 days; assay type: functional, BaF3; procedure, shortened: as §1
[3] = test system: BaF3; assay: Antitumor activity against mouse BA/F3 cells expressing BCR-ABL T315I mutant allografted in po dosed SCID mouse assessed as reduction of hepatosplenomegaly administered qd for 14 days; assay type: functional, organism-based
[4] = test system: BaF3; assay: Antitumor activity against mouse BA/F3 cells expressing BCR-ABL T315I mutant allografted in SCID mouse assessed as induction of tumor regression at 20 mg/kg/day, po qd for 14 days; assay type: functional, organism-based
Procedure, shortened: (§2)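 Ba/F3 cells stably expressing Bcr-Abl (wild type or mutant) were grown in RPMI 1640 with 10% FBS and no IL-3, then suspended in saline (2.5 × 10^7 cells/mL) and given as 0.2 mL s.c. in the right flank. Groups were randomised at 100−200 mm3. Once-daily oral gavage for 14 days in DMSO/Cremophor/ethanol/saline vehicle; reference imatinib 50 or 100 mg/kg/day. Volume L × W²/2 every 2 days; n = 10; t test versus vehicle.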

[5] = test system: BaF3; assay: Antitumor activity against mouse BA/F3 cells expressing BCR-ABL T315I mutant allografted in SCID mouse assessed as inhibition of tumor growth at 5 to 10 mg/kg/day, po qd for 14 days; assay type: functional, organism-based; procedure, shortened: as §2
[6] = test system: KU812; assay: Antitumor activity against human KU812 cells xenografted in mouse assessed as induction of tumor regression at 1 mg/kg, po qd for 14 days; assay type: functional, organism-based; design: dose 1 mg/kg
[7] = test system: K562; assay: Antitumor activity against human K562 cells xenografted in mouse assessed as inhibition of tumor growth at 1 mg/kg, po qd for 14 days; assay type: functional; conditions: K562, 336 h, read-out: TGI
Procedure, shortened: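 K562 cells in normal saline (2.5 × 10^7 cells/mL, 0.2 mL) injected subcutaneously into right flank; mice randomized when mean tumor volume reached 100−200 mm3. Dosing once daily by oral gavage for 14 consecutive days in 1% DMSO, 22.5% Cremophor, 7.5% ethanol, 69% saline. Tumor volume (L × W2/2) and body weight every 2 days; n = 10/group; unpaired Student's t test vs vehicle.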

[8] = Plasma concentration in rat after 24 hrs; assay type: ADME
Procedure, shortened: (§3)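 Bismesylate salt given to rats as a single iv dose of 5 mg/kg or a single oral dose of 25 mg/kg. Plasma drug levels were followed over time to derive the PK parameters. The 12 h and 24 h plasma levels come from the oral 25 mg/kg dose.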

[9] = Clearance in rat at 25 mg/kg, po; assay type: ADME, organism-based; design: dose 25 mg/kg, route oral; conditions: in vivo; procedure, shortened: as §3
[10] = Mean residence time in rat at 25 mg/kg, po; assay type: ADME, organism-based; design: dose 25 mg/kg, route oral; conditions: in vivo; procedure, shortened: as §3
[11] = AUC (0 to t) in rat at 25 mg/kg, po; assay type: ADME, organism-based; design: dose 25 mg/kg, route oral; conditions: plasma; procedure, shortened: as §3
[12] = Volume of distribution at steady state in rat at 5 mg/kg, iv; assay type: ADME, organism-based; design: dose 5 mg/kg, route intravenous; conditions: in vivo, read-out: Vdss
Procedure, shortened: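 Test compound given to rats as its bismesylate salt in a single dose, 5 mg/kg iv or 25 mg/kg by mouth. Plasma drug levels were monitored after dosing, and PK parameters including Vss were reported per route.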

[13] = Apparent permeability from basolateral to apical side in human Caco2 cells by LC-MS/MS analysis; assay type: ADME, cell-based; conditions: Caco-2
[14] = biological target: Cytochrome P450 3A4 (Homo sapiens, UniProt P08684); assay: Inhibition of human recombinant CYP3A4 at 30 uM after 30 mins; assay type: ADME; conditions: recombinant enzyme, 0.5 h
[15] = test system: U-937; assay: Cytotoxicity against human U937 cells […] assessed as growth inhibition after 72 hrs by CCK-8 assay; assay type: functional, cell-based; conditions: U-937, 72 h
Procedure, shortened: (§4)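 Log-phase human leukemia cells were seeded at about 3000 cells/well and treated 24 h later for 72 h. CCK-8 was then incubated with the cells for 3 h and read as OD450 − OD650. Viability was normalized to vehicle wells and cell-free blanks, and IC50 taken as the mean of three experiments.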

[16] = test system: K562; assay: Cytotoxicity against imatinib-resistant human K562 cells expressing BCR-ABL Q252H mutant assessed as growth inhibition after 72 hrs by CCK-8 assay; assay type: functional, cell-based; conditions: K562, 72 h
Procedure, shortened: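 The K562 subline was made imatinib-resistant by 3 months of exposure to imatinib from 0.1 to 5 μM, followed by clonal selection and sequencing to confirm Q252H. Cells were seeded at about 3000 cells/well, treated 24 h later for 72 h, then given CCK-8 for 3 h. Read-out was OD450 − OD650 normalized to vehicle; IC50 is the mean of three experiments.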

[17] = Cytotoxicity against human KU812 cells expressing BCR-ABL assessed as growth inhibition after 72 hrs by CCK-8 assay; assay type: functional, cell-based; conditions: KU812, 72 h; procedure, shortened: as §4
[18] = test system: K562; assay: Cytotoxicity against human K562 cells expressing BCR-ABL assessed as growth inhibition after 72 hrs by CCK-8 assay; assay type: functional, cell-based; conditions: K562, 72 h; procedure, shortened: as §4
[19] = Cytotoxicity against mouse BA/F3 cells expressing BCR-ABL F486S mutant assessed as growth inhibition after 72 hrs by CCK-8 assay; conditions: BaF3, 72 h
[20] = Cytotoxicity against mouse BA/F3 cells expressing BCR-ABL H396R mutant assessed as growth inhibition after 72 hrs by CCK-8 assay; conditions: BaF3, 72 h
[21] = Cytotoxicity against mouse BA/F3 cells expressing BCR-ABL M351T mutant assessed as growth inhibition after 72 hrs by CCK-8 assay; conditions: BaF3, 72 h
[22] = Cytotoxicity against mouse BA/F3 cells expressing BCR-ABL L248V mutant assessed as growth inhibition after 72 hrs by CCK-8 assay; conditions: BaF3, 72 h
[23] = biological target: Tyrosine-protein kinase receptor Tie-1 (Homo sapiens) (UniProt P35590); assay: Binding affinity to TIE1 (unknown origin) at 10 nM after 2 hrs by FRET assay
[24] = biological target: Platelet-derived growth factor receptor beta (Homo sapiens) (UniProt P09619); assay: Binding affinity to PDGFRbeta (unknown origin) at 10 nM after 2 hrs by FRET assay
[25] = biological target: Tyrosine-protein kinase ABL1 (Homo sapiens, UniProt P00519, F317I); assay: Binding affinity to non phosphorylated ABL1 F317I mutant (unknown origin) after 1 hr
[26] = biological target: Tyrosine-protein kinase ABL1 (Homo sapiens, UniProt P00519); assay: Binding affinity to non phosphorylated wild type ABL1 (unknown origin) after 1 hr
[27] = biological target: Tyrosine-protein kinase ABL1 (Homo sapiens, UniProt P00519, Q252H); assay type: cell-based
[28] = Cytotoxicity against mouse BA/F3 cells assessed as growth inhibition after 72 hrs by CCK-8 assay; conditions: BaF3, 72 h
[29] = cells; conditions: Mus musculus, BaF3, 72 h

Sequence of Tyrosine-protein kinase receptor Tie-1 (Homo sapiens) (P35590 whole entry): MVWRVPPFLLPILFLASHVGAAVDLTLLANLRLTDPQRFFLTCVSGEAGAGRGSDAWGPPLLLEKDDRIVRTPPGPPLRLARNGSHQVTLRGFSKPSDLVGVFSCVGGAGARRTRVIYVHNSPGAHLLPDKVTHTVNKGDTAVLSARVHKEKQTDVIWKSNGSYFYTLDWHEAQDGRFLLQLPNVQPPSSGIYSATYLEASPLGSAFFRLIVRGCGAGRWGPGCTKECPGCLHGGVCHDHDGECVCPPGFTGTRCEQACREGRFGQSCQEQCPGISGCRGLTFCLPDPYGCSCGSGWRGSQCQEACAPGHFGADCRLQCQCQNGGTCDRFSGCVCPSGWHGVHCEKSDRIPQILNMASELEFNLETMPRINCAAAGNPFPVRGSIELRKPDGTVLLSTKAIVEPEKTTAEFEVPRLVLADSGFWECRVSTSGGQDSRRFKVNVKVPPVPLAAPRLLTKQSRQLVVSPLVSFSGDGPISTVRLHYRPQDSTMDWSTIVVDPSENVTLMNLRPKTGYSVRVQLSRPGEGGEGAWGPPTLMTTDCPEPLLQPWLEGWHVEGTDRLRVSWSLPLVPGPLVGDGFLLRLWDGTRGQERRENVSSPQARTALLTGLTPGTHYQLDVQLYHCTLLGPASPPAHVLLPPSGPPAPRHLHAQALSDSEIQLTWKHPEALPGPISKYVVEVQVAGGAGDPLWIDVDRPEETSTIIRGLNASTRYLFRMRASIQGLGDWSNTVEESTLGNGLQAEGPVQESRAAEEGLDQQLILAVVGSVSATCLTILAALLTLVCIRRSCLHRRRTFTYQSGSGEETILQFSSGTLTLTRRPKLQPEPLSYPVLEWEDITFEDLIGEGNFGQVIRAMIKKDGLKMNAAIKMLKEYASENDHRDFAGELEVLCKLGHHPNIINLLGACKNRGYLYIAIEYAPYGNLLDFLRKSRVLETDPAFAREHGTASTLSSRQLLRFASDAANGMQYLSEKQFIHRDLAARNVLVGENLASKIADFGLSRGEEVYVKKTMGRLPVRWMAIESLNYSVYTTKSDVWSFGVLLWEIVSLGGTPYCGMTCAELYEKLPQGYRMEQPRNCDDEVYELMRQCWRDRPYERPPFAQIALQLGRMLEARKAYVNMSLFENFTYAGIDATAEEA
Sequence of Cytochrome P450 3A4 (P08684 whole entry): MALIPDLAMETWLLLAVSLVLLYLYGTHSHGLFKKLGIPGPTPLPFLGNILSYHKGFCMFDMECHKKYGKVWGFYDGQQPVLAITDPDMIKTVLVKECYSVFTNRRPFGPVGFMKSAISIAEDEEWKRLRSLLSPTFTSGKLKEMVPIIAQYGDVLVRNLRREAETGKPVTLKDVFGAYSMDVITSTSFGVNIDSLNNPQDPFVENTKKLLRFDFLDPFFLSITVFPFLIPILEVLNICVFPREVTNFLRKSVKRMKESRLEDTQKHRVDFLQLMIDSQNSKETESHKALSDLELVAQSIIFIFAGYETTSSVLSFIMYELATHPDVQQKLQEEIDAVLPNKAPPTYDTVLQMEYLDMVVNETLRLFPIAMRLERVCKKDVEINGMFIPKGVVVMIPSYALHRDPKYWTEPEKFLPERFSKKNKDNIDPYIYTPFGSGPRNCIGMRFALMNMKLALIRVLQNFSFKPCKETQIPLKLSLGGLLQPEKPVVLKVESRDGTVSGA
Sequence of Platelet-derived growth factor receptor beta (Homo sapiens) (P09619 whole entry): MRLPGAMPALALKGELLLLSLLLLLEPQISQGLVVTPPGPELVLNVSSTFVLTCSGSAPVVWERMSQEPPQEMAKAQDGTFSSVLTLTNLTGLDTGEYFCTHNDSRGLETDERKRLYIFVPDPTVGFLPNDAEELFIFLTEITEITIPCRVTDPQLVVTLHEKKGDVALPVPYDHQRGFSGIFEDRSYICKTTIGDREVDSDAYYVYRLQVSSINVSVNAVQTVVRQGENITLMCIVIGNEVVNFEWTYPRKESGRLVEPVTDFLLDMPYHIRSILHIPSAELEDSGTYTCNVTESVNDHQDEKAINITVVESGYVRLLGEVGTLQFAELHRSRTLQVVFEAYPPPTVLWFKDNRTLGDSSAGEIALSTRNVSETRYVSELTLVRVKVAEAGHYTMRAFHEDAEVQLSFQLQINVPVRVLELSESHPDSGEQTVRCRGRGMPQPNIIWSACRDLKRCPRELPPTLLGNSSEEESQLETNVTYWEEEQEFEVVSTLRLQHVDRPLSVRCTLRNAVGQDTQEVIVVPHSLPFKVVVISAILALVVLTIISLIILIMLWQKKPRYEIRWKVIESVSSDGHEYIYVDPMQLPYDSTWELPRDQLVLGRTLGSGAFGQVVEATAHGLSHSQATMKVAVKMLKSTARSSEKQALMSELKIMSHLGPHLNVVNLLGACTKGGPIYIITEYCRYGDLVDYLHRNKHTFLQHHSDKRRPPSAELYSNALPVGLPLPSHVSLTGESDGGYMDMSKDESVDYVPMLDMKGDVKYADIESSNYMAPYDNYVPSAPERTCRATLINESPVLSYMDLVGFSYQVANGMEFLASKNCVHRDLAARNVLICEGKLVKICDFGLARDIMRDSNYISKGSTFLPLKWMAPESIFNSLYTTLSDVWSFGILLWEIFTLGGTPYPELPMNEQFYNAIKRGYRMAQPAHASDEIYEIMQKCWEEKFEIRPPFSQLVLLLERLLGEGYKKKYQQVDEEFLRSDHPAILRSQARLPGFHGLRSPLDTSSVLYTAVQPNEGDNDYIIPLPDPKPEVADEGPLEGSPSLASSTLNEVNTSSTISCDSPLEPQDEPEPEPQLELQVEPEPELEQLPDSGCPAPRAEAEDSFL

Cc1ccc(C(=O)Nc2ccc(CN3CCN(C)CC3)c(C(F)(F)F)c2)cc1C#Cc1cnc2[nH]ncc2c1 [OLVEREMBATINIB]
Survival [1]: 24.6 days
Survival [2]: 23.7 days
Activity [3]: Active
Activity [4]: Active
TGI [5]: inactive
Activity [6]: Active
inhibition in vivo at 1 mg/kg [7]: 68.3%
concentration at 24 h [8]: 169 nM
CL/F [9]: 60 mL/min/kg
MRT [10]: 17.9 h
AUC(0-t) [11]: 6700 ng·h/mL
Vd [12]: 13.7 L/kg
Papp B→A [13]: 0.28 ×10⁻⁶ cm/s
inhibition (INH) [14]: Not Active
IC50 [15]: 390 nM
IC50 [16]: 4.5 nM
IC50 [17]: 0.13 nM
IC50 [18]: 0.2 nM
IC50 [19]: 1 nM
IC50 [20]: 5.5 nM
IC50 [21]: 0.2 nM
IC50 [22]: 7.3 nM
Activity [23]: inactive
Activity [24]: inactive
Kd [25]: 1.8 nM
Kd [26]: 0.32 nM
IC50 [27]: 0.15 nM
IC50 [28]: 170 nM
IC50 [29]: 7.1 nM
